Series [1] is filed under the species Rattus norvegicus. Kind of series: Inhibition of [3H]BTX binding to sodium channel site 2 in rat cerebral cortex synaptosomes at 10 uM incubated for 60 mins by scintillation counting based radioligand displacement assay. The format is subcellular. Put shortly: (§1)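 Synaptoneurosomal preparations from rat cerebral cortex were used. The read-out was inhibition of specific [3H]BTX binding to the voltage-sensitive sodium channel (site 2), expressed as % inhibition of control specific binding. Compounds were tested at 1, 10, 100 and 500 μM. Inhibition above 50% was taken as significant.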

Series [2] deals with Mus musculus. Kind of series: Anticonvulsant activity in Swiss mouse assessed as protection against seizures at 300 mg/kg, ip dosed 0.25 hrs before initiation of maximal electroconvulsions by maximal electroshock test. The format is functional. A digest of the protocol:
(§2)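 Mice were dosed i.p. at a fixed 300 or 100 mg/kg (6 Hz: 100 mg/kg only). Protection was then scored against MES, sc PTZ or 6 Hz seizures at pretreatment times of 0.25, 0.5, 1 and 2 h. Groups were four mice, scored as number protected / number tested. This also gives the time course and time of peak effect.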

The subject of series [3] is Mus musculus. Kind of series: Anticonvulsant activity in ip dosed Swiss mouse assessed as protection against seizures measured at 1 hr of time to peak effect by subcutaneous pentylenetetrazole seizure test. The format is functional.
Series [4] can be described thus: Toxicity against HEK293 cells assessed as reduction in cell viability after 48 hrs by EZ4U label based assay. The following applies: human. A digest of the protocol:
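HEK-293 human embryonic kidney cells were incubated with compound for 48 h and viability was then measured. Doxorubicin served as standard.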

For series [5], the system named is Mus musculus. Kind of series: Anticonvulsant activity in Swiss mouse assessed as protection against seizures at 100 mg/kg, ip dosed 2 hrs before pentylenetetrazole challenge by subcutaneous pentylenetetrazole seizure test. The format is functional. Put shortly: as §2
Series [6] concerns Mus musculus. Kind of series: Anticonvulsant activity in Swiss mouse assessed as protection against seizures at 100 mg/kg, ip dosed 2 hrs before initiation of maximal electroconvulsions by maximal electroshock test. Type of series: functional. Put shortly:
as §2

For series [7], the species on record is Mus musculus. As to the kind of experiment: Protective index, ratio of neurotoxic TD50 in Swiss mouse by Chimney test to anticonvulsant ED50 in Swiss mouse measured at 0.5 hrs of time to peak effect by 6 Hz test by 6 Hz psychomotor seizure test. The format is functional. Put shortly:
(§3)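 Protective index was calculated as TD50 (chimney test, mouse, i.p.) divided by ED50 from the matching MES, sc PTZ or 6 Hz test, both taken at the time of peak effect.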

The test system of series [8] is Mus musculus. As to the kind of experiment: Anticonvulsant activity in ip dosed Swiss mouse assessed as protection against seizures measured at 0.5 hrs of time to peak effect by 6 Hz test by 6 Hz psychomotor seizure test. Type of series: functional. Put shortly: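 Median effective doses (ED50, mg/kg) were determined i.p. in mice at the time of peak effect in the MES, sc PTZ or 6 Hz tests. Only compounds giving at least 50% protection at 100 mg/kg in that test were taken forward.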

Series [9] has as its system Mus musculus. Kind of series: Anticonvulsant activity in Swiss mouse assessed as protection against seizures at 300 mg/kg, ip dosed 0.5 hrs before pentylenetetrazole challenge by subcutaneous pentylenetetrazole seizure test. The format is functional. A digest of the protocol: as §2
In series [10] the test system is Mus musculus. Kind of series: Anticonvulsant activity in ip dosed Swiss mouse assessed as protection against seizures measured at 1 hr of time to peak effect by maximal electroshock test. Type of series: functional.
The species named for series [11] is Rattus norvegicus. As to the kind of experiment: Inhibition of [3H]BTX binding to sodium channel site 2 in rat cerebral cortex synaptosomes at 1 uM incubated for 60 mins by scintillation counting based radioligand displacement assay. The format is subcellular. A digest of the protocol:
as §1

The subject of series [12] is Mus musculus. As to the kind of experiment: Anticonvulsant activity in Swiss mouse assessed as protection against seizures at 300 mg/kg, ip dosed 1 hr before pentylenetetrazole challenge by subcutaneous pentylenetetrazole seizure test. The format is functional. Put shortly:
as §2

The test system of series [13] is Mus musculus. Kind of series: Anticonvulsant activity in Swiss mouse assessed as protection against seizures at 100 mg/kg, ip dosed 1 hr before pentylenetetrazole challenge by subcutaneous pentylenetetrazole seizure test. The format is functional. Put shortly: as §2
In series [14] the test system is Mus musculus. As to the kind of experiment: Anticonvulsant activity in Swiss mouse model of 6 Hz psychomotor seizure mode assessed as protection against seizures at 100 mg/kg, ip dosed 1 hr before 6 Hz electrical stimulation by 6 Hz test. Type of series: functional. Put shortly:
as §2

Series [15] deals with Mus musculus. Kind of series: Anticonvulsant activity in Swiss mouse assessed as protection against seizures at 100 mg/kg, ip dosed 0.25 hrs before pentylenetetrazole challenge by subcutaneous pentylenetetrazole seizure test. Type of series: functional. Put shortly:
as §2

The species named for series [16] is Mus musculus. As to the kind of experiment: Protective index, ratio of neurotoxic TD50 in Swiss mouse by Chimney test to anticonvulsant ED50 in Swiss mouse measured at 1 hr of time to peak effect by maximal electroshock test. A digest of the protocol:
as §3

Series [17] deals with Mus musculus. Kind of series: Anticonvulsant activity in Swiss mouse assessed as protection against seizures at 100 mg/kg, ip dosed 0.5 hrs before pentylenetetrazole challenge by subcutaneous pentylenetetrazole seizure test. The format is functional. Put shortly: as §2
The subject of series [18] is Liver microsome. Kind of series: Drug metabolism in human liver microsomes assessed as metabolite M2 formation at 50 uM in presence of NADPH regeneration system pre-incubated at 37 degC for 5 min and measured 2 hrs after post NADPH system addition by UPLC and LC-MS/MS method. The format is ADME. Put shortly:
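The compound was incubated 2 h with human liver microsomes. Metabolites were detected by full-scan chromatogram and identified by LC/MS from their [M+H]+ molecular masses.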

The test system of series [19] is Mus musculus. Kind of series: Protective index, ratio of neurotoxic TD50 in Swiss mouse by Chimney test to anticonvulsant ED50 in Swiss mouse measured at 0.5 hrs of time to peak effect by subcutaneous pentylenetetrazole seizure test. Type of series: functional. A digest of the protocol:
as §3

Structures are written as SMILES.

For the compound `CC(C(=O)N1CCN(c2cccc(C(F)(F)F)c2)CC1)N1C(=O)CCC1=O` (racemic), the inhibition was determined as 12.2% in [1] and 3.5% in series [11]. Besides, the Activity in series [2] was 75%; in series [5], 75%; in series [6], 0%; in series [9], 100%; in series [12] it was 100%; in series [13] it was 75%. In addition, the results for the Activity in series [14], in [15] and in [17] were 100%, 50% and 100%, respectively. Besides, the ED50 came to 88.7 mg/kg in [3], 21 mg/kg in [8] and 85.1 mg/kg in series [10]. Moreover, in series [4], the half-maximal inhibitory concentration (IC50) at 48 h worked out at 50.7 µM. Further, the figures for the “Ratio TD50/ED50” value in [7], in [16] and in [19] were >71.43, 9.68 and >25.04, respectively. For the same compound, the Drug metabolism entry in series [18] was “metabolite_detected”.
